MT1-MMP act inh: MT1-MMP (human) activation inhibition; P50281; HT1080 RFP-PRO-GFP cells, GFP/RFP ratio fluorescence, overnight; percent of plate control window, DMSO zero; GFP/RFP ratio change, % at 20 µM; actives 0.061% (n = 360,000); AID 651647;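 active means GFP/RFP ratio change of at least 30% with cell ATP level not reduced by more than half and red fluorescence within 50% of control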
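Test system: HT1080 cells expressing an RFP-PRO-GFP fluorescent reporter construct / Compound dosing: single-point 20 µM compound, 1% DMSO / Schedule: cells overnight before dosing, compound overnight, 37 °C, 5% CO2 / Evaluation: GFP/RFP fluorescence ratio / Control set: DMSO and RFP-L50D-GFP cell wells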
ADAM10 inh: ADAM10 inhibition, QFRET primary screen | O14672 | recombinant ADAM10, EDANS/DABCYL FRET peptide cleavage, 3 h | inhibition, % at 7 µM | actives 0.62% (n = 370,000);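 active means inhibition above a per-campaign cutoff equal to the mean of compounds falling between control-based bounds plus 3 SD, cut at about 20% in these data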;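 further: 0% = DMSO wells while the 100% control is not disclosed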
Target sequence (O14672 214-748 limits assumed): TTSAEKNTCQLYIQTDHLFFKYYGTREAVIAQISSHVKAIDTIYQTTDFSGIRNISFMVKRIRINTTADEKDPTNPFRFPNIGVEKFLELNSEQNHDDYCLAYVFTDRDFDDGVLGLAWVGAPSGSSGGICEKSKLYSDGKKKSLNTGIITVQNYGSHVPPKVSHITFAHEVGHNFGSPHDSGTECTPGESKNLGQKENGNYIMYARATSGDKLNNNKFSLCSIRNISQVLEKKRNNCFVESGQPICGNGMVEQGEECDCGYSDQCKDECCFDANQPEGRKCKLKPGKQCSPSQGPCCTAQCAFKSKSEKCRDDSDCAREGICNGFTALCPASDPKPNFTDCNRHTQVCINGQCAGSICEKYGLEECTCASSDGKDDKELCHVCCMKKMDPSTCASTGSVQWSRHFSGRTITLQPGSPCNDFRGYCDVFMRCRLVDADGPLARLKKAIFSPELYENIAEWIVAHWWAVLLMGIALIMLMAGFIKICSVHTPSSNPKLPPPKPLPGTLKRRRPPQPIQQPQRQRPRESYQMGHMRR
ADAM17 inh: inhibits human ADAM17 | P78536 | recombinant ADAM17, EDANS/DABCYL FRET peptide cleavage | inhibition, % at 6.95 µM | actives 0.83% (n = 370,000) | AID 720648;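 active means inhibition above the mean of compounds lying between control limits plus 3 SD, set per campaign, cut at about 8.5% in these data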;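 further: 0% = DMSO-only wells as the low control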
Tn6 DDE FP: disrupts Tn6 cyclic peptide binding to fibrin D-Dimer-E complex | Fibrin DD(E) TRITC-Tn6 fluorescence polarization displacement | inhibition, % at 8.3 µM | actives 0.21% (n = 370,000) | AID 720509;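 active means inhibition above a per-campaign cutoff: mean of compounds within control limits plus 3 SD, cut at about 15% in these data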;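 further: 0% = median of all compound wells on the plate and 100% = blocking peptide control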
DDE Tn7 FP inh: inhibitors of Tn7 peptide binding to human fibrin DD(E); P02675; AID 720508; actives 0.13% (n = 370,000); FP displacement of FITC-Tn7 peptide from fibrin DD(E); 0% = median of compound wells per plate; inhibition, % at 8.3 µM;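 active means inhibition above the mean of compounds falling within the control limits plus 3 SD of them, cut at about 14% in these data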;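 further: 0% = plate median of compound wells and 100% = 10 µM Aha-Tn7 peptide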
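Measure: % inhibition scaled between sample-field median and high-control FP; Test system: human fibrin DD(E); Quantity: 2 µM final DD(E) protein; Doses: one dose, 8.3 µM nominal; Schedule: compound with protein 10 min, then 3 h after probe, room temperature; Detection: fluorescence polarization; Medium: Tris buffer with calcium and detergent, pH 7.8.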
ADAM10 ctr: ADAM10 inhibition, counter-screen for ADAM17 exosite hits; shares compounds with ADAM17 inh; recombinant ADAM10, EDANS/DABCYL FRET peptide cleavage, 3 h; inhibition, % at 6.95 µM; actives 47% (n = 2,900);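 active means mean inhibition over the triplicate runs exceeds the activity threshold set in the earlier primary screen, cut at about 20% in these data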;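 further: 0% = DMSO wells and 100% = marimastat wells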
ADAM17 confirm: confirmation of inhibitors of human ADAM17; shares compounds with ADAM17 inh; recombinant ADAM17, EDANS/DABCYL QFRET peptide cleavage; inhibition, % at 6.95 µM; actives 65% (n = 2,900); AID 743257;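 active means mean inhibition across replicates above the hit cutoff set in the primary screen, cut at about 8.5% in these data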;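 further: 0% = DMSO wells and 100% = marimastat wells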
An asterisk follows results filed as active; i = inactive; nt = no result given. Rows were chosen to be rich in hits. Some 1.6% of all compounds tested hit in one or more screens of this group.

SMILES	MT1-MMP act inh	ADAM10 inh	ADAM17 inh	Tn6 DDE FP	DDE Tn7 FP inh	ADAM10 ctr	ADAM17 confirm
COc1ccc(S(=O)(=O)NCC(c2ccco2)N2CCc3ccccc32)cc1 (configuration not stated)	-0.9	18.3	14.1*	-4.7	-6.2	18.1	12.4*
COc1cccc2[nH]c(C(=O)NC(C)c3ccccc3)cc12 (configuration not stated)	-3.4	-114.0	-43.3	-11.4	-8.8	nt	nt
C=CCSC1=C(C#N)C(c2ccccc2Cl)C(C(=O)c2cccs2)C(O)(C(F)(F)F)N1 (configuration not stated)	-9.6	8.1	8.6*	2.3	1.9	11.9	8.4
CCOc1ccc(N(CC(=O)NCCSc2ccccn2)S(C)(=O)=O)cc1	2.3	5.7	10.1*	-1.7	-0.2	-3.0	1.3
O=S(=O)(Nc1ccc(-c2nnc(SCc3ccc(Cl)cc3)o2)cc1)c1ccccc1	12.9	18.0	9.2*	-8.9	-10.0	23.2*	13.9*
COc1cccc(-c2ncn(CCc3ccccc3OC)c2CC(C)C)c1	nt	18.2	6.1	3.8	9.2	nt	nt
CCC(C)NC(=O)c1oc2ccc(S(=O)(=O)N3CCC4(CC3)OCCO4)cc2c1C (configuration not stated)	4.9	-1.6	1.8	4.8	-5.7	nt	nt
O=C(COC(=O)c1ccc([N+](=O)[O-])cc1)NC1CCCC1	-0.9	3.7	-4.2	-9.1	-3.4	nt	nt
CN(c1ccccc1)S(=O)(=O)c1cccc(NC(=O)COC(=O)C2CCCCC2)c1	-1.0	14.3	8.8*	0.8	-7.0	31.6*	14.3*
COc1cccc2cc(C(=O)c3ccccc3)oc12	-1.9	-1.9	-1.9	-6.4	3.2	nt	nt
COc1c(S(=O)(=O)N2CCN(c3ccc(F)cc3)CC2)ccc(Cl)c1Cl	1.5	16.0	9.7*	-1.7	1.9	21.9*	14.2*
O=C(O)CNC(=O)C1(NC(=O)OCc2ccccc2)CCCC1	-1.2	6.3	8.7*	1.9	-1.3	1.2	2.7
CSc1nc2ccc(NS(=O)(=O)c3cccc(Cl)c3Cl)cc2s1	-1.7	19.7	9.7*	-0.5	-0.5	14.2	10.1*
COC(=O)c1cccc(N(C(=O)CNC(=O)c2ccco2)C(C(=O)NC2CCCC2)c2ccco2)c1 (configuration not stated)	2.9	3.0	8.8*	-1.2	4.3	-2.7	2.1
Cc1cccc(-c2cccc3c4c([nH]c23)[C@@H]2C[C@H](N(C)C(=O)c3ccccc3C)[C@H]([C@H](C)O)CN2CC4)c1	nt	-71.4	-18.7	-5.3	-10.4	nt	nt
Clc1ccc(N2COC3c4cccc5cccc(c45)C32)cc1 (configuration not stated)	-2.0	7.0	9.2*	8.2	2.2	-2.0	3.9
COc1ccc(C)cc1NC(=O)CN(C)S(=O)(=O)c1ccc2c(c1)CCCN2C(C)=O	-1.5	6.7	9.0*	1.7	-0.5	7.1	7.0
O=C(Nc1ccc(Cl)cn1)C1CCCN(c2ncnc3c2nc2n3CCCCC2)C1 (configuration not stated)	-5.5	-8.4	-3.8	-0.3	-0.5	nt	nt
Cc1ccc(C(C(=O)NCc2ccccc2)N(Cc2cccs2)C(=O)c2ccc3c(c2)OCCO3)cc1 (configuration not stated)	-31.5	14.7	10.2*	-3.2	3.5	14.4	10.9*
O=[N+]([O-])c1ccc(N/N=C\c2ccccc2OCc2ccccc2)cc1	-23.2	-12.2	-1.5	-7.2	5.7	nt	nt
O=C(N[C@H](Cc1ccccc1)C(=O)NCc1ccco1)[C@H]1O[C@@H](n2ccc(=O)[nH]c2=O)[C@H](O)[C@@H]1O	nt	-3.3	-3.9	4.3	-4.2	nt	nt
O=C(CSc1ccc(-c2ccco2)nn1)c1ccc(F)cc1	8.0	18.9	9.4*	-7.7	-7.6	6.9	5.9
COc1cccc2cc(/C(=N/O)c3ccc(Br)cc3)oc12	-5.3	13.4	11.9*	-4.8	-9.6	16.1	10.6*
CN(c1ccc(OCc2ccc([N+](=O)[O-])cc2)cc1)S(=O)(=O)c1ccccc1	1.2	14.8	9.3*	8.4	1.7	17.4	13.1*
COC(=O)[C@]12C[C@H](CC(=O)NCC3CCCCC3)C(=O)N(Cc3cccc4ccccc34)C1=C[C@H](C(C)(C)C)O[C@@H]2C	nt	5.1	0.1	6.2	4.8	nt	nt
SMILES	MT1-MMP act inh	ADAM10 inh	ADAM17 inh	Tn6 DDE FP	DDE Tn7 FP inh	ADAM10 ctr	ADAM17 confirm
CS(=O)(=O)c1ccc(C(=O)Nc2cccc(-c3nc4ccccc4[nH]3)c2)cc1	2.5	6.0	9.2*	-3.4	-9.1	-13.3	-1.7
COC(=O)c1cc2c(c3c4ccccc4n(S(=O)(=O)c4cccc(C)c4)c13)C(=O)N(Cc1ccccc1OC)C2	nt	-3.8	-2.7	1.9	8.7	nt	nt
Cn1c(=O)c(C(=O)NNC(=O)c2ccccc2Cl)c(O)c2ccccc21	7.2	-6.9	-9.7	-2.7	-0.8	nt	nt
CCOc1ccc(/C=N/NC(=O)Cc2csc(Nc3cccc(C(F)(F)F)c3)n2)cc1	-0.2	11.6	3.4	-3.5	-5.2	nt	nt
COc1ccc(N(C)S(=O)(=O)c2cccc(C(=O)Nc3ccc4c(c3)OCCO4)c2)cc1	-1.7	13.7	10.7*	-10.8	-5.0	24.5*	13.3*
CCCCOC(=O)c1ccc(NC(=O)Nc2ccc(OC)c(OC)c2)cc1	-1.0	17.9	11.7*	-2.4	3.4	26.6*	12.5*
CN[C@H]1C[C@H]2c3[nH]c4c(-c5cccc(C)c5)cccc4c3CCN2C(=O)[C@H]1[C@H](C)O	nt	-75.9	-27.1	-0.1	0.0	nt	nt
COc1cccc(N=C2SC(C(=O)Nc3ccc(F)cc3)CC(=O)N2C)c1 (configuration not stated)	-0.1	6.6	10.3*	3.0	-2.7	25.1*	10.5*
Cc1nnc(NC(=O)CCn2c(=O)oc3ccc(Cl)cc32)s1	0.2	-4.0	-0.3	-4.0	0.2	nt	nt
COc1cc(NC(=O)c2c(-c3ccccc3Cl)noc2C)c2ncccc2c1	-0.2	6.9	-0.6	3.6	-0.4	nt	nt
Cc1ccc(N2CCN(C(=O)C3CCC(=O)N(Cc4ccc(Cl)cc4)C3)CC2)c(C)c1 (configuration not stated)	6.9	1.9	8.8*	-8.0	-2.7	8.6	5.4

Compound activity deposited in PubChem by several laboratories.
